Experimental data: ChEMBL document CHEMBL1139789, “Synthesis of neuroprotective cyclopentenone prostaglandin analogs: suppression of manganese-induced apoptosis of PC12 cells” (Bioorg Med Chem Lett, 2007)
Active and inactive are the calls of the source. The calls are words filed in the database; no cut-off is given here.

Assays:
[1] = system: PC-12; assay: Toxicity in PC12 cells assessed by measuring DNA fragmentation at 10 uM; format: cell-based, Homo sapiens; conditions: pc-12, 10 µM
Procedure, shortened: (§1)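 PC12 cells (2·10⁷) exposed to agent at 10 and 20 μM in DMEM with 5% FBS at 37 °C, 30 min preincubation, then 20 h further incubation with no MnCl₂ added. Apoptosis judged by DNA laddering: soluble DNA extracted, agarose gel electrophoresis, UV transilluminator visualization.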

[2] = system: PC-12; assay: Inhibition of manganese ion-induced apoptosis in PC12 cells assessesed as suppression of DNA fragmentation upto 20 uM; format: functional, cell-based
Procedure, shortened: (§2)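 PC12 cells (2·10⁷) preincubated with test agent at 10 and 20 μM for 30 min at 37 °C in DMEM plus 5% FBS. MnCl₂ then added to 0.25 mM and incubation continued 20 h at 37 °C. Soluble DNA extracted, run on agarose gels, laddering visualized on UV transilluminator.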

[3] = system: PC-12; assay: Inhibition of manganese ion-induced apoptosis in PC12 cells assessesed as suppression of DNA fragmentation at 10 uM; format: functional; conditions: Rattus norvegicus; procedure, shortened: as §2
[4] = system: PC-12; assay: Toxicity in PC12 cells assessed by measuring DNA fragmentation upto 20 uM; format: cell-based, Homo sapiens; procedure, shortened: as §1

| Compound | Activity [1] | Activity [2] | inhibition at 10 µM [3] [%] | Activity [4] |
| --- | --- | --- | --- | --- |
| CCCCC[C@H](O)/C=C/[C@H]1C=CC(=O)/C1=C/CCCCCC(=O)OC | Toxic | inactive | – | – |
| CCCCCCCC[C@@H]1C=CC(=O)/C1=C/CCCCCC(=O)OC | – | – | 50 | – |
| COC(=O)CCCCC/C=C1/C(=O)CC[C@H]1CCCCCCc1ccc(C)cc1 | – | inactive | – | Non-toxic |
| COC(=O)CCCCC/C=C1/C(=O)C=C[C@H]1CCCCCCc1ccc(C)cc1 | Toxic | – | 50 | – |
| COC(=O)CCCCCC[C@H]1C=CC(=O)/C1=C/CCCCCc1ccc(C)cc1 | – | – | 50 | Non-toxic |
| COC(=O)CCCCCC[C@@H]1C(=O)C=C[C@H]1CCCCCCc1ccc(C)cc1 | – | inactive | – | Non-toxic |
| COC(=O)CCCCCC[C@@H]1C=CC(=O)/C1=C/CCCCOc1ccc(Br)cc1 | Toxic | inactive | – | – |
| COC(=O)CCCCC/C=C1\CC=CC1=O | – | inactive | – | Non-toxic |
| COC(=O)CCCCCC[C@H]1C=CC(=O)/C1=C/CCCCOc1ccc(Br)cc1 | – | – | < 50 | Non-toxic |
| CCCCCCC/C=C1/C(=O)C=C[C@@H]1CCCCCCC(=O)OC | – | – | 50 | Non-toxic |
| CCCCC/C=C/C=C1/C(=O)C=CC1C/C=C\CCCC(=O)O (stereo unspecified) | Toxic | inactive | – | – |
